Measured values as given in ChEMBL document CHEMBL2046280, “Discovery of the novel potent and selective FLT3 inhibitor 1-{5-[7-(3- morpholinopropoxy)quinazolin-4-ylthio]-[1,3,4]thiadiazol-2-yl}-3-p-tolylurea and its anti-acute myeloid leukemia (AML) activities in vitro and in vivo” (J Med Chem, 2012).
The source made the active and inactive calls. The rule behind the calls is not given here.

Key:
KARPAS-299 = test: Cytotoxicity against human KARPAS299 cells after 72 hrs by MTT assay; conditions: KARPAS-299, 72 h
MDA-MB-231 = test: Cytotoxicity against human MDA-MB-231 cells after 72 hrs by MTT assay; conditions: MDA-MB-231, 72 h
[1] = target: Tyrosine-protein kinase JAK3 (Homo sapiens, UniProt P52333); test: Inhibition of human JAK3
Chain of Tyrosine-protein kinase JAK3 (P52333 whole entry): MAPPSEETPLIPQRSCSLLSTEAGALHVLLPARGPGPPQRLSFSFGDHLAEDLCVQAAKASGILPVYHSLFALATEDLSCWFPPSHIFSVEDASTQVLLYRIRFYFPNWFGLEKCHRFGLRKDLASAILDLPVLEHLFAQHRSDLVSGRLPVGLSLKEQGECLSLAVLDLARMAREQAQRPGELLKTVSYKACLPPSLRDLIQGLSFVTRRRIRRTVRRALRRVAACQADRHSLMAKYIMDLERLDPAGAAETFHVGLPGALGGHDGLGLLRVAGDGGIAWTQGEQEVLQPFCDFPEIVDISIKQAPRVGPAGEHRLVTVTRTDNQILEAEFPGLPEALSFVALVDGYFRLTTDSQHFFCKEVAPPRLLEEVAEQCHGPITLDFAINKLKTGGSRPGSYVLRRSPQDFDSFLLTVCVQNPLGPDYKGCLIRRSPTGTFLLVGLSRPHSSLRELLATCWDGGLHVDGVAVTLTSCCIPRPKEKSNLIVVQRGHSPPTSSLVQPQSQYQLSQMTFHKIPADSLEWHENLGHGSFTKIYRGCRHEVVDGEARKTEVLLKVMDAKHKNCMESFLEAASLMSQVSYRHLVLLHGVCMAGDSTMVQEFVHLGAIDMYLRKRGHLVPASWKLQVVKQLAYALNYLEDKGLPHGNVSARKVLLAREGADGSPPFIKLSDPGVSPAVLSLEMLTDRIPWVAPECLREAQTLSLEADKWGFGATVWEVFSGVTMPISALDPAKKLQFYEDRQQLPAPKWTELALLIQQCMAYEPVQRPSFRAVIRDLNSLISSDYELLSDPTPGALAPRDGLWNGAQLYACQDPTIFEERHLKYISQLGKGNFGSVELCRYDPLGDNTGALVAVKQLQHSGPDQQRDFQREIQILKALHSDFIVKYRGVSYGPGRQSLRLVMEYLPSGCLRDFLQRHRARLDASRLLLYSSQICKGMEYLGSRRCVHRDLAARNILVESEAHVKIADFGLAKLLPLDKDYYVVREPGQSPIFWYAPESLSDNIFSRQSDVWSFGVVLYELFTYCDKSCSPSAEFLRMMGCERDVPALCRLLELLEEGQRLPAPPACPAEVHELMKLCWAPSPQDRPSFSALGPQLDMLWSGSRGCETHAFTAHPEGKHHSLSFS

MV4-11 [2] = test: Antitumor activity against human MV4-11 cells xenografted in NOD-SCID mouse assessed as increase in apoptotic cells at 20 mg/kg, ip administered qd for 21 days measured after 2 to 3 days of last dose by TUNEL analysis; format: functional, organism-based; set-up: dose 20 mg/kg; conditions: TDE = time-dependent effect
Method in brief: (§1)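 NOD-SCID mice bearing MV4-11 tumours received 20 mg/kg/d ip and were sacrificed at set times after dosing. Tumours were formalin-fixed and paraffin-embedded, and 4−8 μm sections were cut. Proliferation by Ki67 immunostaining, apoptosis by TUNEL staining, tissue by hematoxylin staining; light-microscope imaging.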

[3] = target: Platelet-derived growth factor receptor beta (Homo sapiens, UniProt P09619); test: Inhibition of human PDGFRbeta
NCI-H292 = test: Cytotoxicity against human NCI-H292 cells after 72 hrs by MTT assay; conditions: NCI-H292, 72 h
[4] = target: Vascular endothelial growth factor receptor 3 (Homo sapiens, UniProt P35916); test: Inhibition of human FLT4
Chain of Vascular endothelial growth factor receptor 3 (P35916 whole entry): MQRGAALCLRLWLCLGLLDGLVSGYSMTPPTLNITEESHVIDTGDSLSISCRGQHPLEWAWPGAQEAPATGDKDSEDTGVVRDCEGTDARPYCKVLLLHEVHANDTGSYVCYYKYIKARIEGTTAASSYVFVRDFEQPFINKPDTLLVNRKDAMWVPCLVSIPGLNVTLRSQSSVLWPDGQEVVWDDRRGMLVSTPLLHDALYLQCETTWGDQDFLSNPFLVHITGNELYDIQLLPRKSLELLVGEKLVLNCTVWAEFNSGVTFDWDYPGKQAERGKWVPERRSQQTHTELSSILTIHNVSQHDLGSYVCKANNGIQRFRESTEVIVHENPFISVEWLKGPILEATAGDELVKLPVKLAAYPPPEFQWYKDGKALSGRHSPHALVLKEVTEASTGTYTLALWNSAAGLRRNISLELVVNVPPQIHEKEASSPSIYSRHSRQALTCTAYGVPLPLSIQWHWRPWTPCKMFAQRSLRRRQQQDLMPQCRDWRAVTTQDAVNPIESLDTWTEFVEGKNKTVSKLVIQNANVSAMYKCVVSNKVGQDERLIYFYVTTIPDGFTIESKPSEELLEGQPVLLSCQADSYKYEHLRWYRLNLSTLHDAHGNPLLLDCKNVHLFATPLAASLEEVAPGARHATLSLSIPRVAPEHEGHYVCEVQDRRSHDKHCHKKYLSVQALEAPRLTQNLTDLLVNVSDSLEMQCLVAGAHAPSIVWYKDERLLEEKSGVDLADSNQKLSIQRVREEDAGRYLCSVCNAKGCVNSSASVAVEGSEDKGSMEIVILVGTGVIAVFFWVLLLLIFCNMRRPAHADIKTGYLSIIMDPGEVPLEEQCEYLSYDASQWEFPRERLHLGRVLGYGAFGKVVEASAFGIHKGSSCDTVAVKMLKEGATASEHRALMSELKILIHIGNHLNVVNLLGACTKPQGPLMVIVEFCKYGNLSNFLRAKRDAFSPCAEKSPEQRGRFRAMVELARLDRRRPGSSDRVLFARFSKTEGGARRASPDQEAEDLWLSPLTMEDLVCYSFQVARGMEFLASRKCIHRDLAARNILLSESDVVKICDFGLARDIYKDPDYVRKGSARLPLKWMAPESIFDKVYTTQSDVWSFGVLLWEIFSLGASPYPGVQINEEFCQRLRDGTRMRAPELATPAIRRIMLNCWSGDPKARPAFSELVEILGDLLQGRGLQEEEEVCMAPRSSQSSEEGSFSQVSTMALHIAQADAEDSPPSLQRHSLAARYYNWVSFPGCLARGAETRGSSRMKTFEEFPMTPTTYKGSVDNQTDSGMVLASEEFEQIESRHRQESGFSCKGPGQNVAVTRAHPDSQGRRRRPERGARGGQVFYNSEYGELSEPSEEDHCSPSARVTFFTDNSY

SK-OV-3 = test: Cytotoxicity against human SKOV3 cells after 72 hrs by MTT assay; conditions: SK-OV-3, 72 h
MV4-11 [5] = test: Antitumor activity against human MV4-11 cells xenografted in NOD-SCID mouse assessed as tumor growth regression at 100 mg/kg, ip once daily for 21 days measured every 3 days; format: functional, organism-based; set-up: dose 100 mg/kg
Method in brief: (§2)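 Female NOD-SCID mice, 6−7 weeks old, received 100 μL of MV4-11 cells (1 × 10⁸/mL in serum-free medium) s.c. in the hind flank. At 300−500 mm³ tumours, mice were randomized (6 per group). Drug was dissolved in 25% (v/v) PEG400 plus 5% DMSO and given ip once daily at 5 mL/kg. Calipers every 3 days; volume = a × b²/2.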

A-431 = test: Cytotoxicity against human A431 cells after 72 hrs by MTT assay; conditions: A-431, 72 h
MV4-11 [6] = test: Antitumor activity against human MV4-11 cells xenografted in NOD-SCID mouse assessed as tumor growth inhibition at 40 mg/kg, ip once daily for 21 days measured every 3 days; format: functional; conditions: MV4-11, ip, route intraperitoneal, read-out: GI; method in brief: as §2
MV4-11 [7] = test: Antitumor activity against human MV4-11 cells xenografted in NOD-SCID mouse assessed as tumor growth inhibition at 20 mg/kg, ip once daily for 21 days measured every 3 days; format: functional; conditions: MV4-11, ip, route intraperitoneal, read-out: GI; method in brief: as §2
MV4-11 [8] = test: Antitumor activity against human MV4-11 cells xenografted in NOD-SCID mouse assessed as tumor growth inhibition at 100 mg/kg, ip once daily for 21 days measured every 3 days relative to control; format: functional; conditions: MV4-11, ip, route intraperitoneal, read-out: GI; method in brief: as §2
[9] = target: Serine/threonine-protein kinase PLK1 (Homo sapiens, UniProt P53350); test: Inhibition of human PLK1
Chain of Serine/threonine-protein kinase PLK1 (P53350 whole entry): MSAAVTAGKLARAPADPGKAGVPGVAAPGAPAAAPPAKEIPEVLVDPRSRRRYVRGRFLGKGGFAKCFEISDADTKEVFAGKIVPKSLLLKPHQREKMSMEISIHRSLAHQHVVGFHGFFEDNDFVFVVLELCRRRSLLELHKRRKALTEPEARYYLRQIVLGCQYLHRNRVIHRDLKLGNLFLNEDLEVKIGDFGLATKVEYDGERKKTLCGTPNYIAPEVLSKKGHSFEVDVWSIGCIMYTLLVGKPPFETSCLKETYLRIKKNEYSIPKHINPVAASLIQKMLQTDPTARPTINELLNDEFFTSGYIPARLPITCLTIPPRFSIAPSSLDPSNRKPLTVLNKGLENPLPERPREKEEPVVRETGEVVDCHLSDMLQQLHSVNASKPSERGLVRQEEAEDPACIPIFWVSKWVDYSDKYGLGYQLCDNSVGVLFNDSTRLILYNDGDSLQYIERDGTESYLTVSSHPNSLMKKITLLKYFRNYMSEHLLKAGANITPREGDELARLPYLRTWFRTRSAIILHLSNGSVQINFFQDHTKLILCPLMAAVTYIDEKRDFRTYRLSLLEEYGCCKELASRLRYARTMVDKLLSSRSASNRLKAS

A549 = test: Cytotoxicity against human A549 cells after 72 hrs by MTT assay; conditions: A549, 72 h
[10] = target: Serine/threonine-protein kinase pim-1 (Homo sapiens, UniProt P11309); test: Inhibition of human Pim1
Chain of Serine/threonine-protein kinase pim-1 (P11309 whole entry): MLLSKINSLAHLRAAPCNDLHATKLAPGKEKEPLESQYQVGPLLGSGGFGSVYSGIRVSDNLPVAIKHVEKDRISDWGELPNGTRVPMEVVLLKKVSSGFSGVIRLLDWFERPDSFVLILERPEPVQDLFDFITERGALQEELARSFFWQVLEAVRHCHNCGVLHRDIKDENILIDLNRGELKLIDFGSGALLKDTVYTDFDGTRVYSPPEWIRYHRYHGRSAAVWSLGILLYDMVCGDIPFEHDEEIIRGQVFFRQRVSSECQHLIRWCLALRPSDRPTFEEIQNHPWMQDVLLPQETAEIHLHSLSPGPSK

PC-3 = test: Cytotoxicity against human PC3 cells after 72 hrs by MTT assay; conditions: PC-3, 72 h
MV4-11 [11] = test: Downregulation of Erk1/2 protein expression in human MV4-11 cells at 10 to 300 nM after 5 hrs by Western blot analysis; format: functional, cell-based
[12] = Cytotoxicity against human H820 cells after 72 hrs by MTT assay; conditions: NCI-H820, 72 h
[13] = target: Tyrosine-protein kinase SYK (Homo sapiens, UniProt P43405); test: Inhibition of human Syk
BT-474 = test: Cytotoxicity against human BT474 cells after 72 hrs by MTT assay; conditions: BT-474, 72 h
[14] = Cytotoxicity against human HCC827 cells after 72 hrs by MTT assay; conditions: HCC827, 72 h
PC-9 = test: Cytotoxicity against human PC9 cells after 72 hrs by MTT assay; conditions: PC-9, 72 h
MV4-11 [15] = test: Antitumor activity against human MV4-11 cells xenografted in NOD-SCID mouse assessed as tumor regression at 20 mg/kg, ip administered qd for 21 days measured after 2 to 3 days of last dose by hematoxylin staining; format: functional, organism-based; set-up: dose 20 mg/kg; method in brief: as §1
SW480 = test: Cytotoxicity against human SW480 cells after 72 hrs by MTT assay; conditions: SW480, 72 h
SH-SY5Y = test: Cytotoxicity against human SH-SY5Y cells after 72 hrs by MTT assay
U-937 = test: Cytotoxicity against human U937 cells after 72 hrs by MTT assay; conditions: U-937, 72 h
[16] = target: Insulin-like growth factor 1 receptor (Homo sapiens, UniProt P08069); test: Inhibition of human IGF-1R
Chain of Insulin-like growth factor 1 receptor (P08069 31-736 limits assumed): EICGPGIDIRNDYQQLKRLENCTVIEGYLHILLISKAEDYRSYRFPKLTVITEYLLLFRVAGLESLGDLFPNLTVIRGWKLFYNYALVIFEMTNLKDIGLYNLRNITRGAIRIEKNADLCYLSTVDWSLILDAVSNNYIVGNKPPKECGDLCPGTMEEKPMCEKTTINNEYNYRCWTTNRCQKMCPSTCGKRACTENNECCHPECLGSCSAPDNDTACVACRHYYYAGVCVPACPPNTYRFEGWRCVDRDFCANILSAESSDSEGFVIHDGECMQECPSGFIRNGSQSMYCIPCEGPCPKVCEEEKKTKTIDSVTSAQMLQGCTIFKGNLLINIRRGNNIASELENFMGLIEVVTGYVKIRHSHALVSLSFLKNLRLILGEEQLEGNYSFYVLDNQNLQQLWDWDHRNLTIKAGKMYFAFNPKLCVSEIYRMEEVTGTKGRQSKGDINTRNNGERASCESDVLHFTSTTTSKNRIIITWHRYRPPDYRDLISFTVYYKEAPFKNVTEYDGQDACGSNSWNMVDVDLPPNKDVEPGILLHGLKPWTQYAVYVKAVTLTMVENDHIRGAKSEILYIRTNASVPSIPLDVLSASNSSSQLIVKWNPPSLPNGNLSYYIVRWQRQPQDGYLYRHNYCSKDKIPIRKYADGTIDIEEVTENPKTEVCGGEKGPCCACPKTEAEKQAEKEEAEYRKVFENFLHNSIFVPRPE
Chain of Insulin-like growth factor 1 receptor (P08069 741-1367 limits assumed): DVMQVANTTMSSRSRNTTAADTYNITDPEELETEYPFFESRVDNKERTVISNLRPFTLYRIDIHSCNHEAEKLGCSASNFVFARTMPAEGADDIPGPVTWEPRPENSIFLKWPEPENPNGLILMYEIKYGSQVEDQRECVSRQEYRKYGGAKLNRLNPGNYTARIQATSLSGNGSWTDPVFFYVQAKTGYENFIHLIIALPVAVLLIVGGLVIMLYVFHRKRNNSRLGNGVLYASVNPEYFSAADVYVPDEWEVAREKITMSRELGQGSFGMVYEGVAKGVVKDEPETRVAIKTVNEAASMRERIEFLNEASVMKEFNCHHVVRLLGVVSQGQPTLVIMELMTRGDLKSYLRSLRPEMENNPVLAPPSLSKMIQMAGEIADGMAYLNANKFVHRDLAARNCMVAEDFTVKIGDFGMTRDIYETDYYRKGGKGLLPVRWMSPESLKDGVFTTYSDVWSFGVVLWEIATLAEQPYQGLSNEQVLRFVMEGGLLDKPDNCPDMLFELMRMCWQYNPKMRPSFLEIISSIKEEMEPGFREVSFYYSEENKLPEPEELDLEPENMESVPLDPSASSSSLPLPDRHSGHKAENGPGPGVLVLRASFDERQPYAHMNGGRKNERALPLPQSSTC

MCF7 = test: Cytotoxicity against human MCF7 cells after 72 hrs by MTT assay; conditions: MCF7, 72 h
[17] = target: RAF proto-oncogene serine/threonine-protein kinase (Homo sapiens, UniProt P04049); test: Inhibition of human c-Raf

## Cc1ccc(NC(=O)Nc2nnc(Sc3ncnc4cc(OCCCN5CCOCC5)ccc34)s2)cc1
KARPAS-299
  IC50: > 20 µM
MDA-MB-231
  IC50: > 20 µM
[1]
  IC50: > 10 µM
MV4-11 [2]
  Activity: tde
[3]
  IC50: > 10 µM
NCI-H292
  IC50: 6.94 µM
[4]
  IC50: 3.7 µM
SK-OV-3
  IC50: > 20 µM
MV4-11 [5]
  Activity: Active
A-431
  IC50: 8.91 µM
MV4-11 [6]
  inhibition in vivo at 40 mg/kg: 84%
MV4-11 [7]
  inhibition in vivo at 20 mg/kg: 66%
MV4-11 [8]
  inhibition in vivo at 100 mg/kg: 115%
[9]
  IC50: > 10 µM
A549
  IC50: > 20 µM
[10]
  IC50: > 10 µM
PC-3
  IC50: 15.7 µM
MV4-11 [11]
  Activity: inactive
[12]
  IC50: > 20 µM
[13]
  IC50: > 10 µM
BT-474
  IC50: > 20 µM
[14]
  IC50: 12.5 µM
PC-9
  IC50: 3.72 µM
MV4-11 [15]
  Activity: Active
SW480
  IC50: 11.2 µM
SH-SY5Y
  IC50: > 20 µM
U-937
  IC50: > 10 µM
[16]
  IC50: > 10 µM
MCF7
  IC50: > 20 µM
[17]
  IC50: > 10 µM
